Experimental data published in ChEMBL document CHEMBL3352189 (J Med Chem, 2014).
≈ marks a conversion by molar mass, not a printed value. Calls of active or inactive are those of the source. The calls are words filed in the database; no cut-off is given here.

Legend:
[1] = Plasma concentration in C57BL/6 mouse at 10 mg/kg, ip administered as single dose measured after 120 mins by LC/MS analysis based RACE assay; type: ADME, organism-based; design: dose 10 mg/kg, route intraperitoneal
How it was run: (§1)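 Single intraperitoneal dose of 1, 5 or 10 mg/kg given to C57BL/6 mice, 3 mice per dose and time point, with a vehicle-control cohort. Plasma was sampled at 20 and 120 min post-dose and drug level measured by LC/MS. Each time point averaged two injections (<20% difference); values are means ± standard deviation in μM.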

[2] = Plasma concentration in C57BL/6 mouse at 10 mg/kg, ip administered as single dose measured after 20 mins by LC/MS analysis based RACE assay; type: ADME, organism-based; design: dose 10 mg/kg, route intraperitoneal; how it was run: as §1
[3] = target: B2 bradykinin receptor (Homo sapiens) (UniProt P30411); experiment: Displacement of [3H]bradykinin from human bradykinin B2 receptor at 10 uM
[4] = target: Neuropeptide Y receptor type 2 (Homo sapiens) (UniProt P49146); experiment: Displacement of [125I]Peptide YY from human neuropeptide Y Y2 receptor at 10 uM
[5] = target: Alpha-2A adrenergic receptor (Homo sapiens) (UniProt P08913); experiment: Displacement of [3H]MK-912 from human adrenergic alpha2A receptor at 10 uM
[6] = target: Platelet-activating factor receptor (Homo sapiens) (UniProt P25105); experiment: Displacement of [3H]PAF from human PAF receptor at 10 uM
[7] = tested on: Mus musculus; experiment: Toxicity in Venezuelan equine encephalitis virus TC83 infected C3H/HeN mouse assessed as induction of ruffled fur at 40 mg/kg/day, ip BID for 4 days; type: organism-based; design: route intraperitoneal; settings: in vivo, 96 h
[8] = target: Adenosine receptor A1 (Homo sapiens) (UniProt P30542); experiment: Displacement of [3H]DPCPX from human adenosine A1 receptor at 10 uM
[9] = tested on: Venezuelan equine encephalitis virus; experiment: Antiviral activity against Venezuelan equine encephalitis virus TrD infected in Vero 76 cells assessed as reduction in viral titer at 5 uM by crystal violet staining based microplaque assay relative to untreated control; type: functional, organism-based
[10] = target: CYP2C9 (Homo sapiens, UniProt P11712); experiment: Inhibition of human CYP2C9 at 10 uM; type: ADME
[11] = tested on: Mus musculus; experiment: Toxicity in Venezuelan equine encephalitis virus TC83 infected C3H/HeN mouse assessed as induction of lethargy at 40 mg/kg/day, ip BID for 4 days; type: organism-based; design: route intraperitoneal; settings: in vivo, 96 h
[12] = Plasma concentration in C57BL/6 mouse at 1 mg/kg, ip administered as single dose measured after 120 mins by LC/MS analysis based RACE assay; type: ADME, organism-based; design: dose 1 mg/kg, route intraperitoneal; how it was run: as §1
[13] = target: Melatonin-related receptor (Homo sapiens) (UniProt Q13585); experiment: Displacement of [125I]2-Iodomelatonin from human MT1 receptor at 10 uM
[14] = target: Alpha-1A adrenergic receptor (Rattus norvegicus) (UniProt P43140); experiment: Displacement of [3H]prazosin from rat adrenergic alpha1A receptor at 10 uM
[15] = Stability in pH 7.4 PBS buffer assessed as parent compound remaining; type: physicochemical
How it was run: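 Aqueous stability measured after 48 h incubation, in PBS pH 7.4 or in 1:1 PBS/acetonitrile; reported as % parent remaining.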

[16] = tested on: Mus musculus; experiment: Toxicity in Venezuelan equine encephalitis virus TC83 infected C3H/HeN mouse assessed as body weight loss at 40 mg/kg/day, ip BID for 4 days; type: organism-based; design: route intraperitoneal; settings: in vivo, 96 h
[17] = target: Cysteinyl leukotriene receptor 1 (Homo sapiens) (UniProt Q9Y271); experiment: Displacement of [3H]LTD4 from human CysLT1 receptor at 10 uM
[18] = tested on: Venezuelan equine encephalitis virus; experiment: Antiviral activity against Venezuelan equine encephalitis virus TC83 infected in Vero 76 cells assessed as reduction in viral titer by crystal violet staining based microplaque assay relative to untreated control; type: functional, organism-based; settings: TC83, Vero 76
[19] = species: Mus musculus; experiment: Displacement of [3H]PDBu from mouse phorbol ester receptor at 10 uM
[20] = tested on: Mus musculus; experiment: Toxicity in Venezuelan equine encephalitis virus TC83 infected C3H/HeN mouse assessed as induction of ruffled fur at 5 mg/kg/day, ip BID for 4 days; type: organism-based; design: route intraperitoneal; settings: in vivo, 96 h
[21] = target: Alpha-1B adrenergic receptor (Rattus norvegicus) (UniProt P15823); experiment: Displacement of [3H]prazosin from rat adrenergic alpha1B receptor at 10 uM
[22] = target: Neuropeptide Y receptor type 1 (Homo sapiens) (UniProt P25929); experiment: Displacement of [125I]Peptide YY from human neuropeptide Y Y1 receptor at 10 uM
[23] = target: 5-hydroxytryptamine receptor 3A (Homo sapiens) (UniProt P46098); experiment: Displacement of [3H]GR-65630 from human 5HT3 receptor at 10 uM
[24] = tested on: Venezuelan equine encephalitis virus; experiment: Antiviral activity against Venezuelan equine encephalitis virus TrD infected in Vero 76 cells assessed as reduction in viral titer at 0.5 uM by crystal violet staining based microplaque assay relative to untreated control; type: functional, organism-based
[25] = Drug concentration in C57BL/6 mouse brain at 5 mg/kg, ip administered as single dose measured after 120 mins by LC/MS analysis based RACE assay; type: ADME, organism-based; design: dose 5 mg/kg, route intraperitoneal; settings: read-out: Drug uptake
How it was run: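 Brain tissue taken at the terminal 120 min point after one intraperitoneal dose (1, 5 or 10 mg/kg) in C57BL/6 mice, 3 per group, with a vehicle cohort. Drug level measured by LC/MS, averaging two injections per sample; reported as mean ± standard deviation, μM.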

[26] = target: Estrogen receptor (Homo sapiens) (UniProt P03372); experiment: Displacement of [3H]estradiol from human ERalpha at 10 uM
[27] = target: B1 bradykinin receptor (Homo sapiens) (UniProt P46663); experiment: Displacement of [3H](Des-Arg10)-Kallidin from human bradykinin B1 receptor at 10 uM
[28] = target: Sigma non-opioid intracellular receptor 1 (Homo sapiens) (UniProt Q99720); experiment: Displacement of [3H]haloperidol from human sigma1 receptor at 10 uM
[29] = target: Gamma-aminobutyric acid type B receptor subunit 1 (Homo sapiens) (UniProt Q9UBS5); experiment: Displacement of [3H]CGP-54626 from human GABA B1A receptor at 10 uM
[30] = species: Rattus norvegicus; experiment: Displacement of [3H]rolipram from rat Rolipram binding site at 10 uM
[31] = target: L-type calcium channel, dihydropyridine site (Rattus norvegicus, UniProt P22002+P27732+Q02485); experiment: Displacement of [3H]nitrendipine from rat calcium channel L-Type dihydropyridine site at 10 uM; type: protein assay; settings: probe [3H]nitrendipine
[32] = target: Prostaglandin E2 receptor EP4 subtype (Homo sapiens) (UniProt P35408); experiment: Displacement of [3H]prostaglandin E2 from human EP4 […] at 10 uM
[33] = tested on: Plasma; experiment: Stability in mouse plasma assessed as parent compound remaining after 3 hrs; type: ADME, cell-free
[34] = target: Adenosine receptor A2a (Homo sapiens) (UniProt P29274); experiment: Displacement of [3H]CGS-21680 from human adenosine A2A receptor at 10 uM
[35] = target: Sodium-dependent noradrenaline transporter (Homo sapiens) (UniProt P23975); experiment: Displacement of [125I]RTI-55 from human NET at 10 uM
[36] = Aqueous solubility in PBS buffer; type: physicochemical
How it was run: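 Solubility measured in 1× PBS at pH 7.4.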

[37] = tested on: Mus musculus; experiment: Toxicity in Venezuelan equine encephalitis virus TC83 infected C3H/HeN mouse assessed as induction of hunched posture at 5 mg/kg/day, ip BID for 4 days; type: organism-based; design: route intraperitoneal; settings: in vivo, 96 h

Chain of Sigma non-opioid intracellular receptor 1 (Homo sapiens) (Q99720 whole entry): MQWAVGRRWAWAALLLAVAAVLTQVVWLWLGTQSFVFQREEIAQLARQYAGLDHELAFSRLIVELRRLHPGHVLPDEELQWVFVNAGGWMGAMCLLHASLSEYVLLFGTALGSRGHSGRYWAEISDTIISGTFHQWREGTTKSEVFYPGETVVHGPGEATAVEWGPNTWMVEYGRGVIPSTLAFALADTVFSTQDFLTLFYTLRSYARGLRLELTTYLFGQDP
Chain of Estrogen receptor (Homo sapiens) (P03372 whole entry): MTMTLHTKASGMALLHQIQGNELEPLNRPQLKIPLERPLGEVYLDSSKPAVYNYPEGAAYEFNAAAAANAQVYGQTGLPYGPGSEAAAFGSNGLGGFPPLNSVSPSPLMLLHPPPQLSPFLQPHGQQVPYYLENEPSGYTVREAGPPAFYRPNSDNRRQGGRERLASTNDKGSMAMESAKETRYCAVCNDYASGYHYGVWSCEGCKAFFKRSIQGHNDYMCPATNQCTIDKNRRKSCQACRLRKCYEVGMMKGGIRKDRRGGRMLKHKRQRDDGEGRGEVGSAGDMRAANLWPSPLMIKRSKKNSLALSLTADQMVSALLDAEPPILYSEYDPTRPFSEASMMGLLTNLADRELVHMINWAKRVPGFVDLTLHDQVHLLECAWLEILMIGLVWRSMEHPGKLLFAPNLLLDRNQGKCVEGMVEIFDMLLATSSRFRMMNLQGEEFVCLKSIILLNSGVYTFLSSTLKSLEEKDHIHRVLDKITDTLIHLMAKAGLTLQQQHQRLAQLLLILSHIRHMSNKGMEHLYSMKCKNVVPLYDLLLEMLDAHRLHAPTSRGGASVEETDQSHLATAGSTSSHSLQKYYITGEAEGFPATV
Chain of Prostaglandin E2 receptor EP4 subtype (Homo sapiens) (P35408 whole entry): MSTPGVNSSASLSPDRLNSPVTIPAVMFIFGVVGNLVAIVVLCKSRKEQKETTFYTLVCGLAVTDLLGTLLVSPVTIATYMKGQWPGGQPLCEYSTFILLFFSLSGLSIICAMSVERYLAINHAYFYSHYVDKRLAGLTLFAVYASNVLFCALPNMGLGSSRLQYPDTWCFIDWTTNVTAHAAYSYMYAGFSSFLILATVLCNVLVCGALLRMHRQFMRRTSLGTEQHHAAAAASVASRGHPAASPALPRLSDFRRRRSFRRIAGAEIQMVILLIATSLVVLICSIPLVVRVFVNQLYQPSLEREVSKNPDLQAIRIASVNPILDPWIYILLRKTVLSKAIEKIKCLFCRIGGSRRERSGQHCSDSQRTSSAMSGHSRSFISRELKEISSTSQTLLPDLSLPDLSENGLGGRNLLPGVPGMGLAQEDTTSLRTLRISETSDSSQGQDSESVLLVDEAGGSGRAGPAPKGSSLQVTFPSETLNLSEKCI
Chain of 5-hydroxytryptamine receptor 3A (Homo sapiens) (P46098 whole entry): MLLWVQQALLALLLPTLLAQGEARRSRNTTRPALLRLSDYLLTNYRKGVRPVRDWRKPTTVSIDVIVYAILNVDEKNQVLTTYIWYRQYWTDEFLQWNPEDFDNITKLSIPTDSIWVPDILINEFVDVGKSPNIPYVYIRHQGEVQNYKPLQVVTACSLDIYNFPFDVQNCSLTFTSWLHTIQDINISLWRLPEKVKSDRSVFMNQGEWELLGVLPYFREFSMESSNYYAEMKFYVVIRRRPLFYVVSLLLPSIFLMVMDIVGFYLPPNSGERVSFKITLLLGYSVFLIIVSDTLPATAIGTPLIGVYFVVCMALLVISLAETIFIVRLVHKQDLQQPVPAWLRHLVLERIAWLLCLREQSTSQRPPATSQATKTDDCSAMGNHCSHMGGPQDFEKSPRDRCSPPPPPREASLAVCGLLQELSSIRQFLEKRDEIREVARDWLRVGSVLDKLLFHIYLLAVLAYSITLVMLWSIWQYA
Chain of Neuropeptide Y receptor type 2 (Homo sapiens) (P49146 whole entry): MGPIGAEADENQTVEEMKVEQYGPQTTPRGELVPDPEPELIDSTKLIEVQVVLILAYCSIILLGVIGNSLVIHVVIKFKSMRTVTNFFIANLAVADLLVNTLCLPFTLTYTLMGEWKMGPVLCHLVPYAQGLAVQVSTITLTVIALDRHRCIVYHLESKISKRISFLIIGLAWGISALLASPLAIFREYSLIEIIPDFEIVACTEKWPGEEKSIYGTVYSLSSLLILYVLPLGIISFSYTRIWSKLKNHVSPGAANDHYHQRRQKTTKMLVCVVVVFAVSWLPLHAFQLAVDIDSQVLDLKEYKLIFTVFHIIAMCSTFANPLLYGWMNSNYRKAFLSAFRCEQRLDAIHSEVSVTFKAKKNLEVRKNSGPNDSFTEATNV
Chain of B2 bradykinin receptor (Homo sapiens) (P30411 whole entry): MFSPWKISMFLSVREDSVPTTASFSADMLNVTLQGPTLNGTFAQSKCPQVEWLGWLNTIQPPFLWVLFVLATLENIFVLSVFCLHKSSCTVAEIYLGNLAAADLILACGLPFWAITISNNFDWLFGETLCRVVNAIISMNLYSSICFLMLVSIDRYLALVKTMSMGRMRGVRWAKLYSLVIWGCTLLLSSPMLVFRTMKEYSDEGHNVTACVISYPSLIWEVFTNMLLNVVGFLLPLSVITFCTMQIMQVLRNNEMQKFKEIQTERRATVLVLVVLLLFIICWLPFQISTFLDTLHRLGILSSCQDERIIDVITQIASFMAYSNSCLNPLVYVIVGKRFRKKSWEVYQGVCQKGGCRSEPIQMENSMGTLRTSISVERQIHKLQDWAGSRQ
Chain of Adenosine receptor A2a (Homo sapiens) (P29274 whole entry): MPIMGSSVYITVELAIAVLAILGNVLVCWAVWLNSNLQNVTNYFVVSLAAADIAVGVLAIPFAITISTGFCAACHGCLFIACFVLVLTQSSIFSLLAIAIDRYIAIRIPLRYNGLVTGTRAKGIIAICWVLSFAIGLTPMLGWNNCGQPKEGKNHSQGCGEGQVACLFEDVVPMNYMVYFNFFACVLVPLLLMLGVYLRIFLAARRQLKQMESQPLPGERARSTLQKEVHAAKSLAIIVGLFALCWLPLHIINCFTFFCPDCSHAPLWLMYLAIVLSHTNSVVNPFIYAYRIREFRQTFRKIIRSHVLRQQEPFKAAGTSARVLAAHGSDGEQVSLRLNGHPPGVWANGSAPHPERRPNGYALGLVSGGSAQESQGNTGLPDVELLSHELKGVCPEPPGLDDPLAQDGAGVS
Chain of Melatonin-related receptor (Homo sapiens) (Q13585 whole entry): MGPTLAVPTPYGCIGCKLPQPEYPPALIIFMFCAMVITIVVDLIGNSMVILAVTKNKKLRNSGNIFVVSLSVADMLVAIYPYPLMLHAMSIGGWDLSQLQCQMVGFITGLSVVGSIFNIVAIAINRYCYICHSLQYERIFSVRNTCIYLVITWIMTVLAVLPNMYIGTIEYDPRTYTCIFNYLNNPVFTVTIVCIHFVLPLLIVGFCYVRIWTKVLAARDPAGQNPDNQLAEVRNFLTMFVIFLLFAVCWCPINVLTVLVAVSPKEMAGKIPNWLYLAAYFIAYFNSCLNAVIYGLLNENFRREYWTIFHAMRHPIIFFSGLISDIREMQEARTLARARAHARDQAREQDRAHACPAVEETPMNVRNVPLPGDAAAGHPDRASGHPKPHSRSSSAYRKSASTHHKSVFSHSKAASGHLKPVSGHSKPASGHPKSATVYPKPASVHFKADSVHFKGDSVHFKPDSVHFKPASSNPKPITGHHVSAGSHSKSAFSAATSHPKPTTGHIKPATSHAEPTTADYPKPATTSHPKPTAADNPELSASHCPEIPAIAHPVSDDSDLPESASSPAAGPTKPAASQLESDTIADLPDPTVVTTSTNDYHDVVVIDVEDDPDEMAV
Chain of Adenosine receptor A1 (Homo sapiens) (P30542 whole entry): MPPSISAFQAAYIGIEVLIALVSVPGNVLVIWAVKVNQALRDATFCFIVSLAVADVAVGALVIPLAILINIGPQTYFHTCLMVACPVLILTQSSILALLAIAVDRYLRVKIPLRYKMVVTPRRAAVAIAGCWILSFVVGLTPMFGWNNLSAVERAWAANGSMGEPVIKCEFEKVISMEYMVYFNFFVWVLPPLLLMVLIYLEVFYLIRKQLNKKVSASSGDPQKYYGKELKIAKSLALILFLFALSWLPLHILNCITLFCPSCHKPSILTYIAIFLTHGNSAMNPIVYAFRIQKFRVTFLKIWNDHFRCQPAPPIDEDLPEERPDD
Chain of CYP2C9 (P11712 whole entry): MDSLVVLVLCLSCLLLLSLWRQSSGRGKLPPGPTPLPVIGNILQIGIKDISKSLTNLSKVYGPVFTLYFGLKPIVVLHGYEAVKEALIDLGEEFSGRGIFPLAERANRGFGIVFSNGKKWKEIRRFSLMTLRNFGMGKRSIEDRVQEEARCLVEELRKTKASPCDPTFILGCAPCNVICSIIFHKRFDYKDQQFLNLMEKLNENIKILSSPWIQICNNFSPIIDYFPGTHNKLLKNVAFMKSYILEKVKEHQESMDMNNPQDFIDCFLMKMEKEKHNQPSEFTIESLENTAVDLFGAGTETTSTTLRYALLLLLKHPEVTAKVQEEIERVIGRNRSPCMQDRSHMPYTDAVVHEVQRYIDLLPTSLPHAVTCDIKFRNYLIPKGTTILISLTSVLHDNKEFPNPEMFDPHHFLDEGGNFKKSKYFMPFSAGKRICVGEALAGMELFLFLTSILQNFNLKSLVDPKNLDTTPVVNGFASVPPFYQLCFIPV
Chain of B1 bradykinin receptor (Homo sapiens) (P46663 whole entry): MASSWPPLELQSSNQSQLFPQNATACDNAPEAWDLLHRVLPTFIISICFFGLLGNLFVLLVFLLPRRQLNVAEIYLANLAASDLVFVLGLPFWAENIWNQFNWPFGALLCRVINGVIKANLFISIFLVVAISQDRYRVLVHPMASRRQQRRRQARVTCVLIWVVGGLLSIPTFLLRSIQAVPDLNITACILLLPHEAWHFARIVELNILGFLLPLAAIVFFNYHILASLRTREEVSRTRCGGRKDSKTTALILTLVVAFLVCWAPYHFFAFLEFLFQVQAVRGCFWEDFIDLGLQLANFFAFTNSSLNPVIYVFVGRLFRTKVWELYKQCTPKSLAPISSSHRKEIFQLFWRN

SMILES: CN1CCN(C)/C(=N/c2ccc([N+](=O)[O-])cc2C(=O)Nc2ccccc2)C1
- concentration at 2 h [1]: 490 nM
- concentration at 20 min [2]: 2680 nM
- inhibition [3]: 3.4%
- inhibition [4]: -6.1%
- inhibition [5]: -0.5%
- inhibition [6]: 7.04%
- Activity [7]: Non-toxic
- inhibition [8]: 20.4%
- inhibition [9]: Active
- inhibition at 10 µM [10]: 7%
- Activity [11]: Non-toxic
- concentration at 2 h [12]: 23 nM
- inhibition [13]: 18%
- inhibition [14]: 4.41%
- Stability [15]: 82.9%
- Activity [16]: Non-toxic
- inhibition [17]: 10.9%
- EC50 [18]: 170 nM
- inhibition [19]: 0%
- Activity [20]: Non-toxic
- inhibition [21]: -1.17%
- inhibition [22]: 25.9%
- inhibition [23]: 1.64%
- inhibition [24]: Active
- concentration at 2 h [25]: 210 nM
- inhibition [26]: 10%
- inhibition [27]: 9.23%
- inhibition [28]: 6.54%
- inhibition [29]: 35.9%
- inhibition [30]: 34.9%
- inhibition at 10 µM [31]: 4.51%
- inhibition [32]: 4.82%
- Stability [33]: 65.4%
- inhibition [34]: 17%
- inhibition [35]: 91.1%
- solubility [36]: 40.4 µg/mL (≈ 110 µM)
- Activity [37]: Non-toxic
